Results on four molecules are retold here after ChEMBL document CHEMBL4308827 (J Med Chem, 2018).

The target of test [1] is T1, Metabotropic glutamate receptor 2 (Homo sapiens, UniProt Q14416). Briefly: Displacement of [3H]JNJ-46281222 from human mGlu2 receptor expressed in CHOK1 cell membranes preincubated for 3 hrs followed by [3H]JNJ-46281222 addition and measured after 1 hr by microbeta scintillation counting method. (In general: Loss of bound radioactivity is the signal in a displacement assay; it reports binding, not function.)
Target sequence in this assay (Q14416 whole entry): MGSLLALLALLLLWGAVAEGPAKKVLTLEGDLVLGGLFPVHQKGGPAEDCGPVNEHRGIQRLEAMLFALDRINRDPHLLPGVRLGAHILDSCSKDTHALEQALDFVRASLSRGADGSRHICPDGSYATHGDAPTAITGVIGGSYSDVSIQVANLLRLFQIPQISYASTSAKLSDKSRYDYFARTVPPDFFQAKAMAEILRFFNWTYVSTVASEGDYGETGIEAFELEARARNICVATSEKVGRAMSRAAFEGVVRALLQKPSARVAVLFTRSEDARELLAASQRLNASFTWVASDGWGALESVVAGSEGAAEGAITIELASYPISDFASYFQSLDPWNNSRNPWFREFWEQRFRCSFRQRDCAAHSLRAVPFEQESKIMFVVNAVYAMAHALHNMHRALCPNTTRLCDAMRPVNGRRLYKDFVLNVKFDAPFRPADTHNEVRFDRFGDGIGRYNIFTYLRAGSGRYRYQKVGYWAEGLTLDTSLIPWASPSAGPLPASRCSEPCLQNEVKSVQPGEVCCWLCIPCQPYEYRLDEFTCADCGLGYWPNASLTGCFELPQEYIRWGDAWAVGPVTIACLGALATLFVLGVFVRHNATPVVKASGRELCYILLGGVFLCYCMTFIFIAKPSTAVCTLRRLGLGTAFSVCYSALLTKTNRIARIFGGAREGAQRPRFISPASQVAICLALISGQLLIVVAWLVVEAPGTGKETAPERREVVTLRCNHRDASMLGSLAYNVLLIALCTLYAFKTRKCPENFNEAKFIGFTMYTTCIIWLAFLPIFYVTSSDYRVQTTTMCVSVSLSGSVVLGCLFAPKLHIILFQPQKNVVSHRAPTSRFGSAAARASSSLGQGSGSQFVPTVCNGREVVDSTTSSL

In test [2] the target is T1, Metabotropic glutamate receptor 2. As to the kind of experiment: Displacement of [3H]JNJ-46281222 from human mGlu2 receptor expressed in CHOK1 cell membranes after 1 hr by microbeta scintillation counting method.
Target sequence in this assay (Q14416 whole entry): as above
Test [3] has the same target. As to the kind of experiment: Displacement of [3H]JNJ-46281222 from human mGlu2 receptor expressed in CHOK1 cell membranes assessed as association rate constant after 1 hr in presence of glutamate by microbeta scintillation counting method.
Target sequence in this assay (Q14416 19-872 limits assumed): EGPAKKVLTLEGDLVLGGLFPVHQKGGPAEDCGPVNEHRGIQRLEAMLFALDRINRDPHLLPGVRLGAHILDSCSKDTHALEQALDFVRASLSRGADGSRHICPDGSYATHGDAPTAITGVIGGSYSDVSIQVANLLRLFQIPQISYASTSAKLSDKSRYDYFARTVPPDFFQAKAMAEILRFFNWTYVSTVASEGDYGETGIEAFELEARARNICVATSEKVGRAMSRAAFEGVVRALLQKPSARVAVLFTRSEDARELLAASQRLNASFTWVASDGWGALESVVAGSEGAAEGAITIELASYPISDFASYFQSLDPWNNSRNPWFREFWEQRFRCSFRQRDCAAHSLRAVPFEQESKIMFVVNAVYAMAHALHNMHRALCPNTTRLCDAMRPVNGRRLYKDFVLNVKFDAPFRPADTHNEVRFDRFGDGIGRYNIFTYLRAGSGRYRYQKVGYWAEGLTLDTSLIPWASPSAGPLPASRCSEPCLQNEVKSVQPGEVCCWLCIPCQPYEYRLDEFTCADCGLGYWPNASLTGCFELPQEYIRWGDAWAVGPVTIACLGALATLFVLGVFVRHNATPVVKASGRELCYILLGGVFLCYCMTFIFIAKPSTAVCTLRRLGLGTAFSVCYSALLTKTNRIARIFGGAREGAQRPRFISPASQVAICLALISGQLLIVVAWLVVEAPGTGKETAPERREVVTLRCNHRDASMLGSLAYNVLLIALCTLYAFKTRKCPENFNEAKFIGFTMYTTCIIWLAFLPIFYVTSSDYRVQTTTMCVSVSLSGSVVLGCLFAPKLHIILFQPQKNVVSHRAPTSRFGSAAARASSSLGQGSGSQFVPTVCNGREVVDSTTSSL
Test [4] has the same target. As to the kind of experiment: Displacement of [3H]JNJ-46281222 from human mGlu2 receptor expressed in CHOK1 cell membranes assessed as dissociation rate constant after 1 hr in presence of glutamate by microbeta scintillation counting method.
Target sequence in this assay (Q14416 19-872 limits assumed): as above
Test [5] has the same target. As to the kind of experiment: Irreversible displacement of [3H]JNJ-46281222 from human mGlu2 receptor expressed in CHOK1 cell membranes at 10 times IC50 preincubated for 1 hr in presence of glutamate followed by compound washout and [3H]JNJ-46281222 addition measured after 1 hr by microbeta scintillation counting method.
Target sequence in this assay (Q14416 19-872 limits assumed): as above
Test [6] has the same target. Briefly: Positive allosteric modulation of human mGlu2 receptor expressed in CHOK1 cell membranes assessed as increase in glutamate-induced [35S]GTPgammaS binding preincubated for 30 mins followed by [35S]GTPgammaS addition and measured after 90 mins by scintillation spectrometry method. The class given is functional. For orientation: GTPγS is a poorly hydrolysed GTP analogue; its binding reports G protein activation.
Target sequence in this assay (Q14416 whole entry): as the sequence (Q14416 whole entry) above

For test [7] the target is unchanged. As to the kind of experiment: Displacement of [3H]JNJ-46281222 from human mGlu2 receptor expressed in CHOK1 cell membranes assessed as residence time after 1 hr in presence of glutamate by microbeta scintillation counting method.
Target sequence in this assay (Q14416 19-872 limits assumed): as the sequence (Q14416 19-872 limits assumed) above
Test [8] deals with Metabotropic glutamate receptor 5 (Homo sapiens) (UniProt P41594). As to the kind of experiment: Antagonist activity at human mGlu5 receptor expressed in HEK293 cells by calcium assay. Type of test: functional, cell-based.
Test [9] concerns the target Metabotropic glutamate receptor 3 (Homo sapiens) (UniProt Q14832). As to the kind of experiment: Antagonist activity at human mGlu3 receptor expressed in HEK293 cells by calcium assay. Type of test: functional, cell-based.
Test [10] has the same target. As to the kind of experiment: Agonist activity at human mGlu3 receptor expressed in HEK293 cells by calcium assay. Type of test: functional, cell-based.
Test [11] has as its target Metabotropic glutamate receptor 5 (Homo sapiens) (UniProt P41594). As to the kind of experiment: Agonist activity at human mGlu5 receptor expressed in HEK293 cells by calcium assay. The class given is functional, cell-based.
Test [12] has as its target Metabotropic glutamate receptor 1 (Homo sapiens) (UniProt Q13255). As to the kind of experiment: Positive allosteric modulation of human mGlu1 receptor expressed in HEK293 cells by calcium assay. Type of test: functional, cell-based.
In test [13] the target is Metabotropic glutamate receptor 5 (Homo sapiens) (UniProt P41594). As to the kind of experiment: Positive allosteric modulation of human mGlu5 receptor expressed in HEK293 cells by calcium assay. Type of test: functional, cell-based.
Test [14] addresses Metabotropic glutamate receptor 8 (Homo sapiens) (UniProt O00222). Briefly: Antagonist activity at human mGlu8 receptor expressed in HEK293 cells by calcium assay. Type of test: functional, cell-based.
Test [15] deals with Metabotropic glutamate receptor 1 (Homo sapiens) (UniProt Q13255). As to the kind of experiment: Antagonist activity at human mGlu1 receptor expressed in HEK293 cells by calcium assay. The class given is functional, cell-based.
The target of test [16] is Metabotropic glutamate receptor 3 (Homo sapiens) (UniProt Q14832). Briefly: Positive allosteric modulation of human mGlu3 receptor expressed in HEK293 cells by calcium assay. Type of test: functional, cell-based.
Test [17] has as its target Metabotropic glutamate receptor 1 (Homo sapiens) (UniProt Q13255). Briefly: Agonist activity at human mGlu1 receptor expressed in HEK293 cells by calcium assay. The class given is functional, cell-based.
Test [18] concerns the target Metabotropic glutamate receptor 8 (Homo sapiens) (UniProt O00222). As to the kind of experiment: Agonist activity at human mGlu8 receptor expressed in HEK293 cells by calcium assay. Type of test: functional, cell-based.
Test [19] can be described thus: Displacement of [3H]JNJ-46281222 from human mGlu2 T7917.29x30A mutant receptor transiently expressed in CHOK1 cell membranes after 1 hr by liquid scintillation counting method.
Test [20] addresses T1, Metabotropic glutamate receptor 2. Briefly: Positive allosteric modulation of human mGlu2 receptor expressed in CHOK1 cell membranes assessed as increase in glutamate-induced [35S]GTPgammaS binding at 10 times IC50 test compound added before washing steps preincubated for 30 mins followed by [35S]GTPgammaS addition and measured after 30 mins by scintillation spectrometry method. Type of test: functional.
Target sequence in this assay (Q14416 19-872 limits assumed): as above

Test [21] shares this target. As to the kind of experiment: Ratio of EC50 for positive allosteric modulation of human mGlu2 receptor expressed in CHOK1 cell membranes assessed as increase in glutamate-induced [35S]GTPgammaS binding co-incubated with [35S]GTPgammaS to EC50 for positive allosteric modulation of human mGlu2 receptor expressed in CHOK1 cell …. Type of test: functional.
Target sequence in this assay (Q14416 19-872 limits assumed): as above
The species named for test [22] is Homo sapiens. Briefly: Displacement of [3H]JNJ-46281222 from human mGlu2 R6353.32x32A mutant receptor transiently expressed in CHOK1 cell membranes at 10 times IC50 after 1 hr by liquid scintillation counting method.
Test [23] deals with Metabotropic glutamate receptor 2 (Homo sapiens), Q14416 [Y787A]. Briefly: Displacement of [3H]JNJ-46281222 from human mGlu2 Y787A mutant receptor transiently expressed in CHOK1 cell membranes at 10 times IC50 after 1 hr by liquid scintillation counting method.
The species entered for test [24] is Homo sapiens. Briefly: Displacement of [3H]JNJ-46281222 from human mGlu2 T7917.29x30A mutant receptor transiently expressed in CHOK1 cell membranes preincubated for 3 hrs followed by [3H]JNJ-46281222 addition and measured after 1 hr by liquid scintillation counting method.
Test [25] deals with T1, Metabotropic glutamate receptor 2. As to the kind of experiment: Positive allosteric modulation of human mGlu2 receptor expressed in CHOK1 cell membranes assessed as increase in glutamate-induced [35S]GTPgammaS binding measured after 1 hr by scintillation spectrometry method. The class given is functional.
Target sequence in this assay (Q14416 whole entry): as the sequence (Q14416 whole entry) above
For test [26], the species on record is Homo sapiens. As to the kind of experiment: Displacement of [3H]JNJ-46281222 from human mGlu2 C7957.33x34A mutant receptor transiently expressed in CHOK1 cell membranes at 10 times IC50 after 1 hr by liquid scintillation counting method.
Test [27] has as its target T1, Metabotropic glutamate receptor 2. As to the kind of experiment: Irreversible positive allosteric modulation of human mGlu2 receptor expressed in CHOK1 cell membranes assessed as increase in glutamate-induced [35S]GTPgammaS binding at 10 times IC50 preincubated for 30 mins followed by compound washout and subsequent [35S]GTPgammaS addition and measured after 30 mins by scintillation spectrometry method. Type of test: functional.

For test [28] the target is unchanged. As to the kind of experiment: Ratio of Ki for human mGlu2 receptor expressed in CHOK1 cell membranes without preincubation to Ki for human mGlu2 receptor expressed in CHOK1 cell membranes preincubated for 3 hrs. Type of test: cell-based. Put shortly:
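CHO-K1 membranes stably expressing hmGlu2 (butyrate-induced, 15 µg) were pre-coupled to WGA SPA beads. […] Nonspecific binding was defined with 10 µM JNJ-40068782. Mean of ≥3 experiments in duplicate.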

Test [29] shares this target. Briefly: Positive allosteric modulation of human mGlu2 receptor expressed in CHOK1 cell membranes assessed as increase in glutamate-induced [35S]GTPgammaS binding preincubated for 3 hrs followed by [35S]GTPgammaS addition and measured after 1 hr by scintillation spectrometry method. The class given is functional.
Target sequence in this assay (Q14416 whole entry): as above
The test system of test [30] is Metabotropic glutamate receptor 2 (Homo sapiens), Q14416 [R720A]. Briefly: Displacement of [3H]JNJ-46281222 from human mGlu2 R720A mutant receptor transiently expressed in CHOK1 cell membranes at 10 times IC50 after 1 hr by liquid scintillation counting method.
The target in test [31] is T1, Metabotropic glutamate receptor 2. Briefly: Displacement of [3H]JNJ-46281222 from human mGlu2 receptor expressed in CHOK1 cell membranes at IC50 after 1 hr in presence of glutamate by microbeta scintillation counting method.
For test [32] the target is unchanged. As to the kind of experiment: Displacement of [3H]JNJ-46281222 from human mGlu2 receptor transiently expressed in CHOK1 cell membranes after 1 hr by liquid scintillation counting method.
Target sequence in this assay (Q14416 whole entry): as above

SMILES strings stand for the structures. Active and inactive are the calls of the source. No cut-off for these calls is given here.

The Ki is a measure of affinity in units of concentration, obtained from inhibition or displacement. High values mean weaker binding, low ones tighter binding. Usually EC50 stands for the concentration at which the effect is half-maximal. The term pKi denotes the negative decadic logarithm of the Ki, by convention in mol/L. The low end stands for a large Ki, the high end for a small Ki.

Sequence of Metabotropic glutamate receptor 1 (Homo sapiens) (Q13255 19-1194 limits assumed): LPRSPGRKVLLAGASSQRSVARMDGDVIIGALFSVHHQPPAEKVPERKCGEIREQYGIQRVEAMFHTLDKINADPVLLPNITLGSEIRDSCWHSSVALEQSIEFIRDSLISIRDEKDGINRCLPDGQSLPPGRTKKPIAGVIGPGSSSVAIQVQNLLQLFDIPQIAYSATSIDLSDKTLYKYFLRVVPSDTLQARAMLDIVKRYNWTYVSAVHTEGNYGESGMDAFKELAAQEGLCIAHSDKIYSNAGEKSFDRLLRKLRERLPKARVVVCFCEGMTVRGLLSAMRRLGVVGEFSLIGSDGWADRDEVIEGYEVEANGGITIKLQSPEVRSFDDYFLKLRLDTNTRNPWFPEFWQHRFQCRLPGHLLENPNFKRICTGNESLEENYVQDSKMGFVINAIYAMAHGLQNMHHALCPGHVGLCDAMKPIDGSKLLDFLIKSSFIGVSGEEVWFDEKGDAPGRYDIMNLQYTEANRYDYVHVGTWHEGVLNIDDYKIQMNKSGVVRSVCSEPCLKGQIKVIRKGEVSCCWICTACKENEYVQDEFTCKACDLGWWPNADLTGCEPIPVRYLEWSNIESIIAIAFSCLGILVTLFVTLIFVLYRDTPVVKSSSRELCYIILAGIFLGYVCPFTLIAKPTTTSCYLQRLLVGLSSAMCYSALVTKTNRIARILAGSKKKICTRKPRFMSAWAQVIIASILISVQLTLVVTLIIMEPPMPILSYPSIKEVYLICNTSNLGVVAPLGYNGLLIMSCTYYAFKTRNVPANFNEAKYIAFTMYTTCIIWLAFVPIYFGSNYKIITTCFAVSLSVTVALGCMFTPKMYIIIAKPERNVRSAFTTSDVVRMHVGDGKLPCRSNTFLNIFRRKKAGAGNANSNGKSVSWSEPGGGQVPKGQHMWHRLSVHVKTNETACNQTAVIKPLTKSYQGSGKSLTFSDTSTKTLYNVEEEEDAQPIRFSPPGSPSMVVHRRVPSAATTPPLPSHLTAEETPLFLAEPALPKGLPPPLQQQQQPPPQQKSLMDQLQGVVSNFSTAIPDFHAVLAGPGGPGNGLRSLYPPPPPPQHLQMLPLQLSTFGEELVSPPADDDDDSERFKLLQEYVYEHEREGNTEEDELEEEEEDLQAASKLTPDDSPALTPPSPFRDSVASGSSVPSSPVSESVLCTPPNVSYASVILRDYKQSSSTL
Sequence of Metabotropic glutamate receptor 3 (Homo sapiens) (Q14832 23-879 limits assumed): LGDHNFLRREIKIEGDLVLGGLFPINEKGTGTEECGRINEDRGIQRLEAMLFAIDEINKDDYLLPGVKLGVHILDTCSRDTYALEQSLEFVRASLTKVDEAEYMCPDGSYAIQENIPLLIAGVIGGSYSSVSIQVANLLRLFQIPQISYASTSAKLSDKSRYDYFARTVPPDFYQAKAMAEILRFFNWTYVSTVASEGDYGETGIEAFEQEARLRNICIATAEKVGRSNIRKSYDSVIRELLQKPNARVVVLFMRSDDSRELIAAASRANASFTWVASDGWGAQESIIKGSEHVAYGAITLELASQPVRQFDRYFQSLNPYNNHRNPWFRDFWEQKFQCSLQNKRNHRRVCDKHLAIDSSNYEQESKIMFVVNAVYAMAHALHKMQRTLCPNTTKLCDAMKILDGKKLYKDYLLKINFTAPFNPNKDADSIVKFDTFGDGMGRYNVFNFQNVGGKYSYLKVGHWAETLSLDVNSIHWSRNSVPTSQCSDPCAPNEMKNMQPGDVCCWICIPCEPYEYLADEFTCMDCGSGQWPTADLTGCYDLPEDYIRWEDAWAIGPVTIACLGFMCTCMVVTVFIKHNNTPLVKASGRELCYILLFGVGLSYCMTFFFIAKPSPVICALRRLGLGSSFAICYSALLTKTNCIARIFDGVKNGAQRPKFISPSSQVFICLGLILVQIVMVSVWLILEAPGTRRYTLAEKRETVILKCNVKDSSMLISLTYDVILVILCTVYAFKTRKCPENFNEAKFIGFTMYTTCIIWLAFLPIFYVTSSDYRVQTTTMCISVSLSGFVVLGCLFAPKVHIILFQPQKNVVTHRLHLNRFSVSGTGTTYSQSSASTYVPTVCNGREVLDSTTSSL
Sequence of Metabotropic glutamate receptor 8 (Homo sapiens) (O00222 whole entry): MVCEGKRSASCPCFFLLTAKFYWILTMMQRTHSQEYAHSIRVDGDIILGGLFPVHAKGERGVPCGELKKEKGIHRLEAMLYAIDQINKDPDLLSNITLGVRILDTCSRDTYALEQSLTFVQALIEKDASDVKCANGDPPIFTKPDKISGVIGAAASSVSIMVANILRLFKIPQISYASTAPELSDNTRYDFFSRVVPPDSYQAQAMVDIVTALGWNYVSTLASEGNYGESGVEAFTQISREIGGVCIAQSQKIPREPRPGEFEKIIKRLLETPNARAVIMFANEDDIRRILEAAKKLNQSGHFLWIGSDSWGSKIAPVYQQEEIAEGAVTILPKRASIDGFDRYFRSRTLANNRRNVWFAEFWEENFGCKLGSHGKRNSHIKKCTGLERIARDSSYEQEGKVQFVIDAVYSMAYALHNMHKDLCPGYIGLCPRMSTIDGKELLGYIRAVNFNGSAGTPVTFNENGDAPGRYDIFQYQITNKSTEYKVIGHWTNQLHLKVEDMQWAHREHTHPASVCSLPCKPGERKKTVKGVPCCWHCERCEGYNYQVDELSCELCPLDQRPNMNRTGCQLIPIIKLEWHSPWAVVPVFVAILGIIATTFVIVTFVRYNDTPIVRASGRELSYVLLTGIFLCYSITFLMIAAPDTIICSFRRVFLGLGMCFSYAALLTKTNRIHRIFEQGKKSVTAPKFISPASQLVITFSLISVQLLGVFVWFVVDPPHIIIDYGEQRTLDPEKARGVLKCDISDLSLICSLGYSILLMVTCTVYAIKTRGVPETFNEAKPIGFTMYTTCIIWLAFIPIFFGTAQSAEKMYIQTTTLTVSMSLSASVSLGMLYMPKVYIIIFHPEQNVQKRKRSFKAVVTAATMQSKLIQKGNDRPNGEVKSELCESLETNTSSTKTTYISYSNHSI

For the molecule `O=C(NCc1ccc(-c2ccn3c(CC4CC4)nnc3c2C(F)(F)F)cc1)c1ccc(S(=O)(=O)F)cc1`, the Ki in test [1] is 4.17 nM; in test [2] it was 5.75 nM. Moreover, the K in test [3] stood at 2.2 ×10⁵ /M/s; in test [4] it was 0.00057 s⁻¹. Besides, in [5], the inhibition result is “inactive”. Besides, the EC50 in test [6] was 15.1 nM. Further, the TIME in [7] worked out at 0.483 h.
As to `O=C(Nc1cccc(-c2ccn3c(CC4CC4)nnc3c2C(F)(F)F)c1)c1ccc(S(=O)(=O)F)cc1`, the inhibition constant (Ki) is 166 nM in [1] and 112 nM in [2]. The inhibition entry in test [8], in [9], in test [5], in test [14] and in test [15] was “inactive” each time. Further, the result in test [10], in test [11], in test [12], in test [13], in test [16] and in test [17] was inactive. Besides, the result in test [18] was inactive. Besides, the values for the K in [3] and in test [4] were 2.1 ×10⁴ /M/s and 0.00091 s⁻¹, respectively. Further, the EC50 in test [6] is 158 nM. Moreover, the TIME in test [7] came to 0.3 h.
Take `O=C(Nc1ccc(-c2ccn3c(CC4CC4)nnc3c2C(F)(F)F)cc1)c1ccc(S(=O)(=O)F)cc1`: the pKi in [19] is listed as 6.45. The Ki in test [1] was 6.17 nM; in [2], 61.7 nM; in [32] it was 174 nM. Moreover, the outcome in test [20] and in test [27] was Active. Also, the Ratio EC50 in test [21] stood at 7. The inhibition result in [22], in [23], in [26], in test [5] and in test [30] was “Active” in each case. The inhibition result in test [24] and in [31] was “inactive” each time. Besides, the 50% effective concentration (EC50) in [25] is 1260 nM; in test [29], 178 nM; in [6] it was 158 nM. Also, in [3], the K was 3.2 ×10³ /M/s. In test [28], the Ratio Ki was determined as 10.
In the case of `FC(F)(F)c1c(CN2CCC(c3ccccc3)CC2)ccn2c(CC3CC3)nnc12`, the inhibition result in test [22] and in [26] was “inactive” in each case.
